In ChEMBL document CHEMBL1123928, “Inhibition of human sputum elastase by substituted 2-pyrones” (J Med Chem, 1987):
pKi: −log10 of the molar value. ≈ marks a conversion by molar mass, not a printed value.

Assays:
[1] = tested on: alpha-chymotrypsin; assay: (§1) Solubility against bovine alpha-chymotrypsin; assay type: ADME, Bos taurus; settings: cattle
Outline: (§2)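 Single-point screen run under the HSE assay conditions (0.1 M HEPES, 0.5 M NaCl, 14.8% Me2SO, pH 7.5, 37 °C). One inhibitor concentration near its solubility limit: 25, 10, 1000 or 200 μM depending on compound. One substrate concentration at 0.29 Km; porcine elastase Km 2600 μM. Each run at least twice; p-nitrophenol read at 400 nm.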

[2] = target: pancreatic elastase (Sus scrofa, UniProt P00772+P08419); assay: Solubility against porcine pancreatic elastase; assay type: ADME, protein assay; settings: pig; outline: as §2
[3] = target: T1, trypsin (Serine protease 1) (Bos taurus, UniProt P00760); assay: Solubility against bovine trypsin; assay type: ADME; settings: cattle; outline: as §2
T1 sequence (P00760 whole entry): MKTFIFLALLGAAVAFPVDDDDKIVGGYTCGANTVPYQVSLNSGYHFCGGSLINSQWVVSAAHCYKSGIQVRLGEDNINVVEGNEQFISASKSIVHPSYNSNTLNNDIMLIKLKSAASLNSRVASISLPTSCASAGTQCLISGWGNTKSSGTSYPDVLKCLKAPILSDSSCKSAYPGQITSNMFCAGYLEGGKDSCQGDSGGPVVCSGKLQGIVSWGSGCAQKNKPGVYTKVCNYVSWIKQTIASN

[4] = target: T2, Neutrophil elastase (Homo sapiens, UniProt P08246); assay: (§3) Evaluated for inhibition of the human sputum elastase (HSE)
T2 sequence (P08246 whole entry): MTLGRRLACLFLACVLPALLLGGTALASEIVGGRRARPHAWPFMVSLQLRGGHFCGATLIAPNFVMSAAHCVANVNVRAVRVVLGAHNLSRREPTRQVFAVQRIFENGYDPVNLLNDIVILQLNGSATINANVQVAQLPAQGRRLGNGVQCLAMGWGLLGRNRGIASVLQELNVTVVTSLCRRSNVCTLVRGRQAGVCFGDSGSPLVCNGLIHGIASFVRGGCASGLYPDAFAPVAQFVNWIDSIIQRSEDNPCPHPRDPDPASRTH
Outline: (§4)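 HSE from sputum prepared in 50 mM NaOAc/0.45 M NaCl pH 5.5. Assay in 0.1 M HEPES, 0.5 M NaCl, 14.8% Me2SO, pH 7.5, 37 °C. Inhibitor at two or more concentrations (4–250 μM depending on compound). […] Ki from Hanes–Woolf plots with Dixon-type replots.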

[5] = Evaluated for Non-competitive inhibition of the human sputum elastase (HSE); outline: as §4
[6] = Evaluated for inhibition of the human sputum elastase (HSE) at 1000 micro M; No activity
[7] = as §3; assay type: functional; outline: as §4
[8] = Evaluated for uncompetitive inhibition of the human sputum elastase (HSE); outline: as §4
[9] = tested on: alpha-chymotrypsin; assay: as §1; assay type: ADME, organism-based, Bos taurus; settings: cattle; outline: as §2

SMILES | inhibitor concentration tested (near solubility limit) [1] [µM] | inhibitor concentration tested (near solubility limit) [2] [µM] | solubility [3] [µM] | pKi [4] | pKi [5] | Ki [6] | pKi [7] | pKi [8] | solubility [9] [µM]
CCCCCCCCCC(=O)c1c(O)cc(CCCCCCCCC)oc1=O | 25 | 25 | 25 (≈ 9.81 µg/mL) | 5.10 | – | – | – | – | –
CCOC(=O)C(=O)/C=C1\C=C(OC)C=C(O)O1 | 200 | 200 | 200 (≈ 48 µg/mL) | 3.92 | – | – | – | – | –
CCCCCCCCCC(=O)c1c(O)cc(C)oc1=O | 200 | 200 | 200 (≈ 56.1 µg/mL) | – | 3.60 | – | – | – | –
CCCCOC(=O)C(=O)/C=C1\C=C(OC)C=C(O)O1 | 200 | 200 | 200 (≈ 53.7 µg/mL) | 3.46 | – | – | – | – | –
COC1=C/C(=C\C(=O)C(=O)O)OC(O)=C1 | 1000 | 1000 | 1000 (≈ 212 µg/mL) | – | – | No inhibitory activity | – | – | –
CCCCCCCCC(=O)c1c(O)cc(CCCCCCCC)oc1=O | 25 | 25 | 25 (≈ 9.11 µg/mL) | 5.34 | – | – | – | – | –
CCCCCCCCCCCC(=O)c1c(O)cc(C)oc1=O | 200 | 200 | 200 (≈ 61.7 µg/mL) | – | 4.27 | – | – | – | –
CCCCCOC(=O)C(=O)/C=C1\C=C(OC)C=C(O)O1 | 200 | 200 | 200 (≈ 56.5 µg/mL) | 3.39 | – | – | – | – | –
CCCCCCCCCCCC(=O)c1c(O)cc(CCCCCCCCCCC)oc1=O | – | 10 | 10 (≈ 4.49 µg/mL) | – | – | – | – | – | 10 (≈ 4.49 µg/mL)

The next lines start with the values.

inhibitor concentration tested (near solubility limit) [1] [µM] | inhibitor concentration tested (near solubility limit) [2] [µM] | solubility [3] [µM] | pKi [4] | pKi [5] | Ki [6] | pKi [7] | pKi [8] | solubility [9] [µM] | SMILES
200 | 200 | 200 (≈ 50.5 µg/mL) | – | 3.40 | – | – | – | – | CCCCCCCC(=O)c1c(O)cc(C)oc1=O
200 | 200 | 200 (≈ 53.3 µg/mL) | – | – | – | 4.08 | – | – | CCCCCCCCCCCc1cc(O)cc(=O)o1
200 | 200 | 200 (≈ 44.9 µg/mL) | – | – | – | – | 3.85 | – | CCCCCCCc1cc(OC)cc(=O)o1
200 | 200 | 200 (≈ 47.7 µg/mL) | 3.40 | – | – | – | – | – | CCCCCCCCCc1cc(O)cc(=O)o1
200 | 200 | 200 (≈ 44.9 µg/mL) | – | 2.70 | – | – | – | – | CCCCCC(=O)c1c(O)cc(C)oc1=O
25 | 25 | 25 (≈ 8.41 µg/mL) | 4.82 | – | – | – | – | – | CCCCCCCC(=O)c1c(O)cc(CCCCCCC)oc1=O
200 | 200 | 200 (≈ 36.4 µg/mL) | 2.77 | – | – | – | – | – | CCCCCc1cc(O)cc(=O)o1
25 | 25 | 25 (≈ 7.01 µg/mL) | – | 4.17 | – | – | – | – | CCCCCC(=O)c1c(O)cc(CCCCC)oc1=O
200 | 200 | 200 (≈ 42.1 µg/mL) | 2.96 | – | – | – | – | – | CCCCCCCc1cc(O)cc(=O)o1
200 | 200 | 200 (≈ 50.5 µg/mL) | – | – | – | – | 3.89 | – | CCCCCCCCCc1cc(OC)cc(=O)o1
